This passage reports GFP response vs DMSO, GFP response relative to DMSO and GFP response, % of DMSO results from PubChem BioAssay.

The source made the active and inactive calls.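 Rule for the calls, unless noted: active = GFP response above 150% of the DMSO level; inconclusive = fewer than 70 events counted for a yeast strain; inactive = the rest.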

A short description of test [1]: hit retest on RPL19A-GFP reporter strain – cell-based, S. cerevisiae, flow cytometry, cherry picks, mother/daughter gates, confirmation (AID 2270;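 active = GFP response below 50% of the DMSO control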). Conditions: 3 h, at 10 µM, stronger effect = lower value, 100 = same GFP as DMSO wells. On the technique in general: A flow cytometer gives signals particle by particle.
A short description of test [2]: yeast TOR pathway reporter LAP4-GFP change – cell-based, cherry picks, flow cytometry, mother/daughter gates, confirmation (AID 2271;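 active = GFP response above 150% of the DMSO control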;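 note: ratio of sample to DMSO plate mean so 100% equals DMSO level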). Particulars: S. cerevisiae LAP4-GFP strain, 3 h, at 10 µM, stronger effect = higher value, 100 means same as DMSO control. The procedure, abridged:
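Test system: GFP-fusion yeast strain. Medium: synthetic complete (SC) yeast growth medium. Timing: 3 h treatment at 30 °C with rotation. Measured by: GFP by flow cytometry. Control set: positive rapamycin (400 ng/mL), negative DMSO.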

Test [3] in a line: TOR pathway reporter MEP2-GFP, retest of hits – S. cerevisiae, flow cytometry GFP, cherry picks, confirmation (AID 2272;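 active = GFP response above 150% of the DMSO control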;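 note: ratio of well signal to plate DMSO mean so 100% equals DMSO level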). Conditions: S. cerevisiae MEP2-GFP strain, 3 h, at 10 µM, stronger effect = higher value.
Test [4] can be described thus: yeast AGP1-GFP fluorescence change, single-dose – cell-based, flow cytometry, S. cerevisiae, cherry picks, confirmation (AID 2273).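 Note: median GFP channel fluorescence over the whole cell population gate.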 Conditions: S. cerevisiae AGP1-GFP strain, 3 h, at 10 µM.
Test [5] is described as follows: TOR pathway CIT2 reporter hit retest – S. cerevisiae, GFP fusion, cherry picks, mother/daughter gates, confirmation (AID 2274). Conditions: S. cerevisiae CIT2-GFP strain, flow cytometry, 3 h, at 10 µM, stronger effect = higher value.
The mark [6] stands for this setting: measured here: daughter cell gate.
[7] abbreviates: measured here: mother cell gate.
The mark [8] stands for this setting: measured here: daughter cell gate response.
The mark [9] stands for this setting: measured here: mother cell gate response.

On to `COCCCNC(=O)c1ccc2c3c(onc13)-c1ccccc1C2=O`, for which the GFP response vs DMSO was 96.3% (inactive) in test [1], 102% in test [1] (setting [6]), 92.9% in test [1] (setting [7]) and 102% (inactive) in test [3]. Moreover, the figures for the GFP response relative to DMSO in test [2], in test [2] (setting [8]) and in test [2] (setting [9]) were 132% (inactive), 126% and 137%, respectively. Also, the GFP response, % of DMSO in test [4] was 83.6% (inactive); in test [5], 96.5% (inactive); in test [5] (setting [6]) it was 103%; in test [5] (setting [7]), 90.2%.

For the compound `O=[N+]([O-])c1cc(/C=N/O)ccc1Oc1ccccc1Cl`, the GFP response vs DMSO in test [1] was 76.7% (inactive); in test [1] (setting [6]), 75.3%; in test [1] (setting [7]) it was 70.2%; in test [3], 146% (inactive). Also, the values for the GFP response relative to DMSO in test [2], in test [2] (setting [8]) and in test [2] (setting [9]) were 146% (inactive), 106% and 134%, respectively. Also, the values for the GFP response, % of DMSO in test [4] and in test [5] were 135% (inactive) and 155% (active), respectively.

On to `O=C1CC(SCCO)C(=O)N1c1ccc(Oc2ccccc2)cc1` (stereo not drawn), for which the GFP response vs DMSO in test [1] is 99.7% (inactive); in test [1] (setting [6]), 98.7%; in test [1] (setting [7]) it was 101%; in test [3], 104% (inactive). Also, the values for the GFP response relative to DMSO in test [2], in test [2] (setting [8]) and in test [2] (setting [9]) were 103% (inactive), 105% and 104%, respectively. Further, the GFP response, % of DMSO in test [4] is 103% (inactive); in test [5], 104% (inactive); in test [5] (setting [6]), 101%; in test [5] (setting [7]), 106%.

In the case of `O=C(Nc1ccc(F)cc1)c1cc2cc(Cl)ccc2[nH]1`, the GFP response vs DMSO in test [1] was 97% (inactive); in test [1] (setting [6]) it was 96.9%; in test [1] (setting [7]), 96.2%; in test [3], 100% (inactive). Further, the GFP response relative to DMSO is 101% (inactive) in test [2], 97.6% in test [2] (setting [8]) and 94% in test [2] (setting [9]). Moreover, the GFP response, % of DMSO is 102% (inactive) in test [4], 99.7% (inactive) in test [5] and 92.6% in test [5] (setting [7]).

Take `CC1=NNC(=O)/C1=C\c1cn(-c2ccccc2)nc1-c1cccs1`: the GFP response vs DMSO in test [1] was 92.6% (inactive); in test [1] (setting [6]) it was 88%; in test [1] (setting [7]), 89.6%; in test [3], 103% (inactive). Also, the GFP response relative to DMSO was 288% (active) in test [2], 122% in test [2] (setting [8]) and 269% in test [2] (setting [9]). Moreover, the GFP response, % of DMSO in test [4] is 120% (inactive); in test [5] it was 119% (inactive); in test [5] (setting [6]) it was 93.8%; in test [5] (setting [7]), 114%.

Turning to `COc1cc(/C=C2\N=C(c3ccccc3)OC2=O)ccc1OCc1c(C)no[n+]1[O-]`, the GFP response vs DMSO in test [1] was 103% (inactive); in test [1] (setting [6]) it was 101%; in test [1] (setting [7]), 103%; in test [3] it was 104% (inactive). Further, the GFP response relative to DMSO is 96.5% (inactive) in test [2], 97.9% in test [2] (setting [8]) and 96.5% in test [2] (setting [9]). In addition, the GFP response, % of DMSO in test [4] is 97.5% (inactive); in test [5], 99.3% (inactive); in test [5] (setting [6]) it was 100%; in test [5] (setting [7]), 96.8%.

`CSc1ccc(/C=C/C(=O)c2c(O)cc(C)oc2=O)cc1`: the GFP response vs DMSO in test [1] is 105% (inactive); in test [1] (setting [6]) it was 106%; in test [1] (setting [7]) it was 103%; in test [3], 120% (inactive). Besides, the GFP response relative to DMSO in test [2] is 131% (inactive); in test [2] (setting [8]), 125%; in test [2] (setting [9]), 135%. Besides, the GFP response, % of DMSO in test [4] was 96.3% (inactive).

As to `COc1cc(-c2nc3ccccn3c2NCC2CCCO2)ccc1O` (stereo not drawn), the GFP response vs DMSO in test [1] was 102% (inactive); in test [1] (setting [6]) it was 106%; in test [1] (setting [7]), 102%; in test [3] it was 106% (inactive). For the same compound, the GFP response relative to DMSO in test [2] was 93% (inactive); in test [2] (setting [8]), 95%; in test [2] (setting [9]), 88.7%. The GFP response, % of DMSO in test [4] was 103% (inactive); in test [5], 106% (inactive); in test [5] (setting [6]) it was 108%; in test [5] (setting [7]) it was 104%.

Consider `COc1ccc(Br)cc1/C=N/NC(=O)Cn1nnnc1N`, for which the GFP response vs DMSO in test [1] was 99.2% (inactive); in test [1] (setting [6]), 97.6%; in test [1] (setting [7]), 103%; in test [3], 109% (inactive). In addition, the GFP response relative to DMSO is 99.2% (inactive) in test [2], 97.6% in test [2] (setting [8]) and 100% in test [2] (setting [9]). Moreover, the GFP response, % of DMSO in test [4] is 95.8% (inactive); in test [5], 104% (inactive); in test [5] (setting [6]) it was 103%; in test [5] (setting [7]) it was 106%.
